Measurements: ChEMBL document CHEMBL4229356, “Synthesis and antikinetoplastid evaluation of bis(benzyl)spermidine derivatives” (Eur J Med Chem, 2018)

Legend:
[1] = Selectivity index, ratio of CC50 for mouse RAW264.7 cells to IC50 for Leishmania donovani LV9 axenic amastigotes incubated for 72 hrs by resazurin dye based assay; format: toxicity; details: read-out: Ratio CC50/IC50
[2] = system: Trypanosoma brucei gambiense; test: Trypanocidal activity against Trypanosoma brucei gambiense FeoITMAP/1893 after 72 hrs by resazurin dye based assay; format: functional, organism-based; details: FeoITMAP/1893, 72 h
Procedure, shortened: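 T. b. gambiense Feo was grown in supplemented IMDM with 10% FBS. Cells at 4.10⁴/mL were exposed 72 h at 37 °C, 5% CO2 in the dark to two-fold dilutions. Resazurin (450 µM solution) was added for 6 h and read at OD570/OD600. Result given as IC50; pentamidine was the reference.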

[3] = Selectivity index, ratio of CC50 for mouse RAW264.7 cells to IC50 for Trypanosoma brucei gambiense FeoITMAP/1893; format: toxicity; details: read-out: Ratio CC50/IC50
[4] = Cytotoxicity against mouse RAW264.7 cells assessed as reduction in cell viability after 48 hrs by resazurin assay; format: cell-based
Procedure, shortened: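 RAW 264.7 macrophages at 2.10⁴/well were preincubated 24 h, then exposed 48 h at 37 °C, 5% CO2 to two-fold dilutions in DMEM. Resazurin was added for 4 h in the dark and read at OD570/OD600. Result given as CC50.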

[5] = Stability in human plasma by HPLC analysis; format: ADME, cell-free; details: read-out: Stability
Procedure, shortened: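 Human plasma was diluted 10-fold in PBS and incubated with 1 mM compound solutions for 0, 2 and 12 h at 37 °C. Samples were quenched with ice-cold acetonitrile, centrifuged, filtered and analysed by C18 reversed-phase HPLC at 25 °C.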

Leishmania donovani [6] = test: Antiparasitic activity against Leishmania donovani LV9 axenic intramacrophage amastigotes infected in mouse RAW264.7 cells incubated for 48 hrs by Sybr Green 1 dye based fluorescence assay; format: functional, organism-based; details: LV9, RAW264.7, 48 h
Procedure, shortened: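 RAW 264.7 cells at 2.10⁴/well were infected 24 h with axenic amastigotes at a 16:1 parasite to macrophage ratio, then extracellular parasites were removed. Cells were treated 48 h with two-fold dilutions from 100 µM. They were then lysed (freeze-thaw, proteinase K, 55 °C overnight) and total DNA read by SYBR Green I fluorescence against untreated infected cells. Result given as IC50.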

Leishmania donovani [7] = test: Antiparasitic activity against Leishmania donovani LV9 axenic amastigotes incubated for 72 hrs by resazurin dye based assay; format: functional, organism-based; details: LV9, 72 h
Procedure, shortened: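 LV9 axenic amastigotes were derived from promastigotes in M-199 at pH 5.5, 37 °C, 5% CO2, and used in log phase. Cells at 10⁶/mL were exposed 72 h to two-fold dilutions from 100 to 0.02 μM. Resazurin was then added for 24 h in the dark and read at OD570/OD600. IC50 is relative to excipient-only controls; miltefosine was the reference.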

[8] = biological target: Trypanothione reductase (Trypanosoma brucei brucei) (UniProt P39051); test: Inhibition of Trypanosoma brucei trypanothione reductase at 40 uM using 40 uM TS2 as substrate in presence of NADPH by spectrophotometric method relative to control
Trypanothione reductase (Trypanosoma brucei brucei), sequence (P39051 whole entry, looked up): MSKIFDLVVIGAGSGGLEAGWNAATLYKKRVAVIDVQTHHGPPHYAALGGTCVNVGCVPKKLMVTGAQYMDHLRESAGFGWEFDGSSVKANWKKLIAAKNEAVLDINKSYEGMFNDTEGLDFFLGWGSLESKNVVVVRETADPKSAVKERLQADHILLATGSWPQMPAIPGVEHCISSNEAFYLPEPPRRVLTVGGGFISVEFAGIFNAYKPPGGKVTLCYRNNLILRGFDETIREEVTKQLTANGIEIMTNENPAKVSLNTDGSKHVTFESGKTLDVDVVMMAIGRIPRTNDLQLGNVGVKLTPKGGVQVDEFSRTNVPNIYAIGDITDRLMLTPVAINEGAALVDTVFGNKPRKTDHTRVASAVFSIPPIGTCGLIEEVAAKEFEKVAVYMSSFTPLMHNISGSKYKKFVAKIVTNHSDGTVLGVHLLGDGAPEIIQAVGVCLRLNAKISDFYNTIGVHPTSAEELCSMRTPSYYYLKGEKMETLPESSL
Procedure, shortened: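 Recombinant T. brucei TryR (5-10 mU) in 40 mM Hepes, 1 mM EDTA, pH 7.5, with 100 μM NADPH, 5% DMSO, at 25 °C. Inhibitor was fixed at 40 μM; TS2 at 100 or 40 μM started the reaction. NADPH consumption was followed at 340 nm and % inhibition taken against DMSO-matched controls. Run in triplicate, mean ± SD.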

[9] = Selectivity index, ratio of CC50 for mouse RAW264.7 cells to IC50 for Leishmania donovani LV9 axenic intramacrophage amastigotes infected in mouse RAW264.7 cells; format: toxicity, cell-based; details: read-out: Ratio CC50/IC50
Mus musculus = test: Toxicity in Swiss mouse assessed as death at 100 mg/kg, ip administered as single dose measured up to 30 days; format: organism-based; details: in vivo, 720 h
Procedure, shortened: (§1)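 Swiss mice infected ip with 10,000 T. b. brucei CMP trypanosomes, randomly grouped (six per batch), then given one ip dose of 100 or 10 mg/kg; controls received pentamidine, melarsamine or excipient. Parasitemia followed at days 2, 3, 4 and 30; deaths recorded by day post-treatment; efficacy as mean survival time minus that of excipient-treated controls (days ± SD).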

[10] = system: Trypanosoma brucei brucei; test: Antitrypanosomal activity against Trypanosoma brucei brucei CMP infected in Swiss mouse assessed as change in mean survival time at 100 mg/kg, ip administered as single dose measured up to 30 days; format: functional; procedure, shortened: as §1

Compound | selectivity ratio at 72 h [1] | IC50 [2] [µM] | selectivity ratio [3] | CC50 at 48 h [4] [µM] | half-life [5] [h] | IC50 (Leishmania donovani [6]) [µM] | IC50 (Leishmania donovani [7]) [µM] | inhibition [8] [%] | selectivity ratio [9] | Activity (Mus musculus) | Survival [10] [days]
NCCCCNCCCN(Cc1ccc(-c2ccccc2)cc1)Cc1ccc(-c2ccccc2)cc1 | 1.1 | 0.2 | 21 | 4.2 | > 12 | 7.1 | 3.9 |  |  |  | 
NCCCCNCCCN(Cc1ccc2ccccc2c1)Cc1ccc2ccccc2c1 |  | 0.4 | 12.2 | 4.9 |  | 8.7 | 5 | 47 |  |  | 
NCCCCNCCCN(Cc1ccc(F)cc1)Cc1ccc(F)cc1 |  | 3.5 | 9.4 | 33.1 |  | 35.8 | 70.3 |  |  |  | 
CC(C)(C)OC(=O)NCCCCNCCCN(Cc1ccccc1)Cc1ccccc1 |  | 0.6 | 20.8 | 12.5 |  | 3.4 | 14.6 |  | 3.7 |  | 
CC(C)(C)OC(=O)NCCCCNCCCN(Cc1cccc(-c2ccccc2)c1)Cc1cccc(-c2ccccc2)c1 | > 1.2 | 33.9 | > 2.9 | > 100 |  | > 100 | 79.5 |  |  |  | 
CC(C)(C)OC(=O)NC1CCC(N(CCCN(Cc2ccc(F)cc2)Cc2ccc(F)cc2)CCCN(Cc2ccc(F)cc2)Cc2ccc(F)cc2)CC1 (stereo not drawn) | > 9.8 | 4.2 | > 23.8 | > 100 |  | 17.2 | 10.2 |  | > 5.8 |  | 
CC(C)(C)OC(=O)NCCCCNCCCN(Cc1ccc(OCc2ccccc2)cc1)Cc1ccc(OCc2ccccc2)cc1 | 1.3 | 4.7 | 7.1 | 33.3 |  | 42 | 26.4 |  |  |  | 
NC1CCC(NCCCN(Cc2ccccc2)Cc2ccccc2)CC1 (stereo not drawn) |  | 2.1 | 3.6 | 7.6 |  | 6.6 | > 100 |  | 1.1 |  | 
CC(C)(C)OC(=O)NCCCCNCCCN(Cc1ccc(F)cc1)Cc1ccc(F)cc1 |  | 2 | 4.3 | 8.7 |  | 14.5 | 14.7 |  |  |  | 
CC(C)(C)OC(=O)NCCCCNCCCN(Cc1ccc(-c2ccccc2)cc1)Cc1ccc(-c2ccccc2)cc1 | > 2.6 | 14.4 | > 6.9 | > 100 |  | 41.7 | 38.5 |  | > 2.4 |  | 
N=C(N)c1ccc(OCCCCCOc2ccc(C(=N)N)cc2)cc1.O=S(=O)(O)CCO.O=S(=O)(O)CCO [PENTAMIDINE ISETHIONATE] |  |  |  |  |  |  |  |  |  | Non-Toxic | >30
NCCCCNCCCN(Cc1ccsc1)Cc1ccsc1 |  | 6.1 | 8.6 | 52.8 |  | 59.1 | > 100 |  |  |  | 
